Results published in ChEMBL document CHEMBL1687829, “Evaluation of hepatotoxicity with off-label oral-treatment doses of voriconazole for invasive fungal infections” (Antimicrob Agents Chemother, 2011).

Assays:
Homo sapiens [1] = experiment: Hepatotoxicity in patients assessed as three times increase in upper limit of normal bilirubin level at 200 mg, po bid for 72 days; format: toxicity, organism-based; conditions: in vivo, 1728 h
Outline: (§1)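 Retrospective cohort at one hospital, 2006–2008. Patients received ≥7 days of oral voriconazole treatment for possible, probable or proven invasive fungal infection, with baseline and follow-up liver enzymes available; prophylaxis use was excluded. Groups were fixed 200 mg twice daily (n = 25) or weight-based 4 mg/kg twice daily after day 1 (n = 84). Read-out was number (%) of patients with a value >5× baseline or >3× ULN.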

Homo sapiens [2] = experiment: Hepatotoxicity in patients assessed as three times increase in upper limit of normal bilirubin level at 297.3 mg, po bid for 76.1 days; format: toxicity, organism-based; conditions: in vivo, 1826.4 h; outline: as §1
Homo sapiens [3] = experiment: Hepatotoxicity in patients assessed as five times increase in baseline bilirubin level at 200 mg, po bid for 72 days; format: toxicity, organism-based; conditions: in vivo, 1728 h; outline: as §1
Homo sapiens [4] = experiment: Hepatotoxicity in patients assessed as five times increase in baseline bilirubin level at 297.3 mg, po bid for 76.1 days; format: toxicity, organism-based; conditions: in vivo, 1826.4 h; outline: as §1
Homo sapiens [5] = experiment: Hepatotoxicity in patient assessed as three times increase in upper limit of normal […] level at 200 mg, po bid for 72 days; format: toxicity, organism-based; conditions: in vivo, 1728 h; outline: as §1
Homo sapiens [6] = experiment: Hepatotoxicity in patient assessed as three times increase in upper limit of normal […] level at 297.3 mg, po bid for 76.1 days; format: toxicity, organism-based; conditions: in vivo, 1826.4 h; outline: as §1
Homo sapiens [7] = experiment: Hepatotoxicity in patient assessed as five times increase in baseline ALP level at 200 mg, po bid for 72 days; format: toxicity, organism-based; conditions: in vivo, 1728 h; outline: as §1
Homo sapiens [8] = experiment: Hepatotoxicity in patient assessed as five times increase in baseline […] level at 297.3 mg, po bid for 76.1 days; format: toxicity, organism-based; conditions: in vivo, 1826.4 h; outline: as §1
Homo sapiens [9] = experiment: Hepatotoxicity in patient assessed as three times increase in upper limit of normal AST level at 200 mg, po bid for 72 days; format: toxicity, organism-based; conditions: in vivo, 1728 h; outline: as §1
Homo sapiens [10] = experiment: Hepatotoxicity in patient assessed as three times increase in upper limit of normal AST level at 297.3 mg, po bid for 76.1 days; format: toxicity, organism-based; conditions: in vivo, 1826.4 h; outline: as §1
Homo sapiens [11] = experiment: Hepatotoxicity in patient assessed as five times increase in baseline AST level at 200 mg, po bid for 72 days; format: toxicity, organism-based; conditions: in vivo, 1728 h; outline: as §1
Homo sapiens [12] = experiment: Hepatotoxicity in patient assessed as five times increase in baseline AST level at 297.3 mg, po bid for 76.1 days; format: toxicity, organism-based; conditions: in vivo, 1826.4 h; outline: as §1
Homo sapiens [13] = experiment: Hepatotoxicity in patient assessed as three times increase in upper limit of normal ALT level at 200 mg, po bid for 72 days; format: toxicity, organism-based; conditions: in vivo, 1728 h; outline: as §1
Homo sapiens [14] = experiment: Hepatotoxicity in patient assessed as three times increase in upper limit of normal ALT level at 297.3 mg, po bid for 76.1 days; format: toxicity, organism-based; conditions: in vivo, 1826.4 h; outline: as §1
Homo sapiens [15] = experiment: Hepatotoxicity in patient assessed as five times increase in baseline ALT level at 200 mg, po bid for 72 days; format: toxicity, organism-based; conditions: in vivo, 1728 h; outline: as §1
Homo sapiens [16] = experiment: Hepatotoxicity in patient assessed as five times increase in baseline ALT level at 297.3 mg, po bid for 76.1 days; format: toxicity, organism-based; conditions: in vivo, 1826.4 h; outline: as §1
Homo sapiens [17] = experiment: Toxicity in patient assessed as visual disturbance at 200 mg, po bid for 72 days; format: organism-based; conditions: in vivo, 1728 h
Outline: (§2)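 Retrospective chart review of the same cohort: adults on ≥7 days of oral voriconazole treatment, either fixed 200 mg twice daily (n = 25) or weight-based dosing (n = 84). Visual disturbances were taken from the medical records as a secondary adverse-event endpoint and given as number (%) of patients per group.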

Homo sapiens [18] = experiment: Toxicity in patient assessed as visual disturbance at 297.3 mg, po bid for 76.1 days; format: organism-based; conditions: in vivo, 1826.4 h; outline: as §2
Homo sapiens [19] = experiment: Toxicity in patients assessed as adverse event at 297.3 mg, po bid for 76.1 days; format: organism-based; conditions: in vivo, 1826.4 h
Outline: (§3)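 Same retrospective cohort (fixed 200 mg twice daily, n = 25, versus weight-based oral dosing, n = 84; ≥7 days of treatment). The outcome was voriconazole discontinuation that the practitioner attributed to an adverse drug event, taken from the medical records. Counts and % per group were compared between groups.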

Homo sapiens [20] = experiment: Toxicity in patients assessed as adverse event at 200 mg, po bid for 72 days; format: organism-based; conditions: in vivo, 1728 h; outline: as §3

C[C@@H](c1ncncc1F)[C@](O)(Cn1cncn1)c1ccc(F)cc1F [VORICONAZOLE]
Activity (Homo sapiens [1]): 16% | Activity (Homo sapiens [2]): 6% | Activity (Homo sapiens [3]): 12% | Activity (Homo sapiens [4]): 3.6% | Activity (Homo sapiens [5]): 32% | Activity (Homo sapiens [6]): 11.9% | Activity (Homo sapiens [7]): 4% | Activity (Homo sapiens [8]): 3.6% | Activity (Homo sapiens [9]): 16% | Activity (Homo sapiens [10]): 20.2% | Activity (Homo sapiens [11]): 12% | Activity (Homo sapiens [12]): 15.5% | Activity (Homo sapiens [13]): 12% | Activity (Homo sapiens [14]): 15.5% | Activity (Homo sapiens [15]): 24% | Activity (Homo sapiens [16]): 13.1% | Activity (Homo sapiens [17]): 4% | Activity (Homo sapiens [18]): 3.6% | Activity (Homo sapiens [19]): 16.9% | Activity (Homo sapiens [20]): 0%
